According to ChEMBL document CHEMBL4020823, “Highly Selective, Potent, and Oral mTOR Inhibitor for Treatment of Cancer as Autophagy Inducer” (J Med Chem, 2018):
Calls of active or inactive are those of the source. The rule behind the calls is not given here.

Legend:
[1] = test system: T47D; assay: Induction of autophagy in human T47D cells assessed as increase in LC3-2 level at 0.25 to 0.5 uM after 48 hrs by Western blot analysis; assay type: functional, cell-based
In short: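 Cells treated with test agents at several concentrations for 2 days (48 h). LC3B-II detected by Western blot on lysates, with β-actin as internal control. Membranes blocked in 5% skim milk, primary antibodies at 4 °C overnight, peroxidase-conjugated anti-mouse or anti-rabbit IgG secondary, ECL detection.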

[2] = AUC (0 to infinity) in Sprague-Dawley rat at 20 mg/kg, po administered as single dose by HPLC analysis; assay type: ADME, organism-based; set-up: dose 20 mg/kg, route oral, time infinity; conditions: in vivo
In short: (§1)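 Rats fasted overnight, then given one 20 mg/kg dose either iv or po. Blood was collected and centrifuged at once to obtain plasma. Plasma drug levels were measured by HPLC, and PK parameters were derived from the concentration-time data.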

[3] = species: Homo sapiens; assay: Inhibition of mTORC2 in human T47D cells assessed as reduction in AKT phosphorylation at Ser473 residues at 0.25 to 0.5 uM by Western blot analysis; assay type: cell-based
In short: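 Cells exposed to a range of compound concentrations; whole-cell lysates immunoblotted for phospho-AKT (Ser473) as the mTORC2 readout, alongside S6 and 4E-BP1 phosphorylation for mTORC1. Membranes blocked in 5% skim milk, primary antibodies overnight at 4 °C, peroxidase-conjugated anti-mouse or anti-rabbit IgG secondary, ECL detection. Rapamycin as comparator.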

[4] = target: PI3K p110 beta/p85 alpha (Mus musculus) (UniProt P26450+Q8BTI9); assay: Inhibition of full length recombinant mouse PI3K p110beta/p85alpha at 1 uM relative to control; assay type: protein-complex assay
In short: (§2)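 Eurofins KinaseProfiler panel with compound at a single 1 μM concentration. ATP at the Km of each kinase. Result is % inhibition, mean of two independent experiments.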

[5] = species: Homo sapiens; assay: Inhibition of full length recombinant human PI3K p110alpha/p65alpha at 1 uM relative to control; in short: as §2
[6] = Oral bioavailability in Sprague-Dawley rat at 20 mg/kg administered as single dose by HPLC analysis; assay type: ADME, organism-based; conditions: in vivo
In short: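 Rats fasted overnight, then given a single 20 mg/kg dose either iv or po. Blood collected and centrifuged immediately to obtain plasma. Plasma drug levels measured by HPLC, and pharmacokinetic parameters derived from both routes.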

[7] = Protein binding in rabbit plasma at 4 uM after 4 hrs by equilibrium dialysis method; assay type: ADME, cell-free, Oryctolagus cuniculus; conditions: read-out: PPB (converted)
In short: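 Plasma protein binding measured in rabbit and human plasma with compound at 4 μM over a 4 h period; result given as percent bound.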

[8] = species: Homo sapiens; assay: Inhibition of mTORC1 in human T47D cells assessed as reduction in 4E-BP1 phosphorylation at Ser65 residues at 0.25 to 0.5 uM by Western blot analysis; assay type: cell-based
In short: (§3)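 Cells treated with the indicated concentrations, then whole-cell lysates immunoblotted. mTORC1 activity read as S6 and 4E-BP1 phosphorylation; mTORC2 activity read as AKT Ser473 phosphorylation. Blocking in 5% skim milk, primary antibodies at 4 °C overnight, peroxidase-conjugated secondary, ECL detection.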

[9] = test system: T47D; assay: Growth inhibition of human T47D cells after 72 hrs by CCK8 assay; assay type: functional, cell-based
In short: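 Cells were seeded at 2000–3000 per well and grown 24 h in serum-containing medium. They were then exposed to serially diluted compound for 72 h at 37 °C, 5% CO2. CCK8 reagent was added for 1–4 h and absorbance read at 450 nm. Inhibition = (AC − AS)/(AC − Ab) × 100%. IC50 is the average of at least three independent determinations.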

[10] = target: Serine/threonine-protein kinase mTOR (Homo sapiens, UniProt P42345); assay: Inhibition of N-terminal FLAG-tagged recombinant human mTOR (1362 to end residues)
[11] = test system: PI3-kinase p110-alpha/p85-alpha (Homo sapiens), P27986+P42336 [H1047R]; assay: Inhibition of full length recombinant human p85alpha/PI3K p110alpha H1047R mutant at 1 uM relative to control; in short: as §2
[12] = species: Homo sapiens; assay: Inhibition of mTORC1 in human T47D cells assessed as reduction in S6 phosphorylation at Ser 240/244 residues at 0.25 to 0.5 uM by Western blot analysis; assay type: cell-based; in short: as §3
[13] = test system: SiHa; assay: Cell cycle arrest in human SiHa cells assessed as accumulation at G0/G1 phase at 0.25 to 0.5 uM after 24 hrs by propidium iodide-staining based flow cytometric analysis; assay type: functional
In short: (§4)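 Cells were seeded at 5 × 10^5 cells/mL. At 24 h after plating they were treated with increasing concentrations for 24 h, washed in PBS, and fixed in ice-cold 70% ethanol for at least 24 h. They were stained with propidium iodide plus RNase A for 30 min at 37 °C and analysed by flow cytometry for phase distribution.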

[14] = test system: MCF7; assay: Cell cycle arrest in human MCF7 cells assessed as decrease in S-phase at 0.25 to 0.5 uM after 24 hrs by propidium iodide-staining based flow cytometric analysis; assay type: functional; in short: as §4
[15] = test system: T47D; assay: Cell cycle arrest in human T47D cells assessed as decrease in S-phase at 0.25 to 0.5 uM after 24 hrs by propidium iodide-staining based flow cytometric analysis; assay type: functional; in short: as §4
[16] = test system: MCF7; assay: Cell cycle arrest in human MCF7 cells assessed as accumulation at G0/G1 phase at 0.25 to 0.5 uM after 24 hrs by propidium iodide-staining based flow cytometric analysis; assay type: functional; in short: as §4
[17] = test system: MCF7; assay: Induction of autophagy in human MCF7 cells assessed as increase in LC3-2 level at 0.25 to 0.5 uM after 48 hrs by Western blot analysis; assay type: functional, cell-based
In short: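 Cells were treated for 48 h (2 days) with varying concentrations. Whole-cell lysates were immunoblotted for LC3B-II with β-actin as the internal control. Membranes were blocked in 5% skim milk, incubated with primary antibody overnight at 4 °C, then with peroxidase-conjugated secondary, and developed by ECL.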

[18] = test system: T47D; assay: Antitumor activity against human T47D cells xenografted in BALB/c nude mouse assessed as decrease in tumor growth administered via oral gavage after 3 weeks; assay type: functional, cell-based
[19] = species: Homo sapiens; assay: Inhibition of mTORC1 in human MCF7 cells assessed as reduction in S6 phosphorylation at Ser 240/244 residues at 0.25 to 0.5 uM by Western blot analysis; assay type: cell-based; in short: as §3
[20] = test system: MCF7; assay: Induction of autophagy in human MCF7 cells assessed as increase in LC3-2 puncta level after 48 hrs by immunofluorescence staining based microscopic analysis; assay type: functional, cell-based
[21] = Cmax in Sprague-Dawley rat at 20 mg/kg, iv administered as single dose by HPLC analysis; assay type: ADME, organism-based; set-up: dose 20 mg/kg, route intravenous; conditions: in vivo; in short: as §1
[22] = target: Serine-protein kinase ATM (Homo sapiens, UniProt Q13315); assay: Inhibition of full length recombinant human ATM
Sequence of Serine-protein kinase ATM (Q13315 whole entry): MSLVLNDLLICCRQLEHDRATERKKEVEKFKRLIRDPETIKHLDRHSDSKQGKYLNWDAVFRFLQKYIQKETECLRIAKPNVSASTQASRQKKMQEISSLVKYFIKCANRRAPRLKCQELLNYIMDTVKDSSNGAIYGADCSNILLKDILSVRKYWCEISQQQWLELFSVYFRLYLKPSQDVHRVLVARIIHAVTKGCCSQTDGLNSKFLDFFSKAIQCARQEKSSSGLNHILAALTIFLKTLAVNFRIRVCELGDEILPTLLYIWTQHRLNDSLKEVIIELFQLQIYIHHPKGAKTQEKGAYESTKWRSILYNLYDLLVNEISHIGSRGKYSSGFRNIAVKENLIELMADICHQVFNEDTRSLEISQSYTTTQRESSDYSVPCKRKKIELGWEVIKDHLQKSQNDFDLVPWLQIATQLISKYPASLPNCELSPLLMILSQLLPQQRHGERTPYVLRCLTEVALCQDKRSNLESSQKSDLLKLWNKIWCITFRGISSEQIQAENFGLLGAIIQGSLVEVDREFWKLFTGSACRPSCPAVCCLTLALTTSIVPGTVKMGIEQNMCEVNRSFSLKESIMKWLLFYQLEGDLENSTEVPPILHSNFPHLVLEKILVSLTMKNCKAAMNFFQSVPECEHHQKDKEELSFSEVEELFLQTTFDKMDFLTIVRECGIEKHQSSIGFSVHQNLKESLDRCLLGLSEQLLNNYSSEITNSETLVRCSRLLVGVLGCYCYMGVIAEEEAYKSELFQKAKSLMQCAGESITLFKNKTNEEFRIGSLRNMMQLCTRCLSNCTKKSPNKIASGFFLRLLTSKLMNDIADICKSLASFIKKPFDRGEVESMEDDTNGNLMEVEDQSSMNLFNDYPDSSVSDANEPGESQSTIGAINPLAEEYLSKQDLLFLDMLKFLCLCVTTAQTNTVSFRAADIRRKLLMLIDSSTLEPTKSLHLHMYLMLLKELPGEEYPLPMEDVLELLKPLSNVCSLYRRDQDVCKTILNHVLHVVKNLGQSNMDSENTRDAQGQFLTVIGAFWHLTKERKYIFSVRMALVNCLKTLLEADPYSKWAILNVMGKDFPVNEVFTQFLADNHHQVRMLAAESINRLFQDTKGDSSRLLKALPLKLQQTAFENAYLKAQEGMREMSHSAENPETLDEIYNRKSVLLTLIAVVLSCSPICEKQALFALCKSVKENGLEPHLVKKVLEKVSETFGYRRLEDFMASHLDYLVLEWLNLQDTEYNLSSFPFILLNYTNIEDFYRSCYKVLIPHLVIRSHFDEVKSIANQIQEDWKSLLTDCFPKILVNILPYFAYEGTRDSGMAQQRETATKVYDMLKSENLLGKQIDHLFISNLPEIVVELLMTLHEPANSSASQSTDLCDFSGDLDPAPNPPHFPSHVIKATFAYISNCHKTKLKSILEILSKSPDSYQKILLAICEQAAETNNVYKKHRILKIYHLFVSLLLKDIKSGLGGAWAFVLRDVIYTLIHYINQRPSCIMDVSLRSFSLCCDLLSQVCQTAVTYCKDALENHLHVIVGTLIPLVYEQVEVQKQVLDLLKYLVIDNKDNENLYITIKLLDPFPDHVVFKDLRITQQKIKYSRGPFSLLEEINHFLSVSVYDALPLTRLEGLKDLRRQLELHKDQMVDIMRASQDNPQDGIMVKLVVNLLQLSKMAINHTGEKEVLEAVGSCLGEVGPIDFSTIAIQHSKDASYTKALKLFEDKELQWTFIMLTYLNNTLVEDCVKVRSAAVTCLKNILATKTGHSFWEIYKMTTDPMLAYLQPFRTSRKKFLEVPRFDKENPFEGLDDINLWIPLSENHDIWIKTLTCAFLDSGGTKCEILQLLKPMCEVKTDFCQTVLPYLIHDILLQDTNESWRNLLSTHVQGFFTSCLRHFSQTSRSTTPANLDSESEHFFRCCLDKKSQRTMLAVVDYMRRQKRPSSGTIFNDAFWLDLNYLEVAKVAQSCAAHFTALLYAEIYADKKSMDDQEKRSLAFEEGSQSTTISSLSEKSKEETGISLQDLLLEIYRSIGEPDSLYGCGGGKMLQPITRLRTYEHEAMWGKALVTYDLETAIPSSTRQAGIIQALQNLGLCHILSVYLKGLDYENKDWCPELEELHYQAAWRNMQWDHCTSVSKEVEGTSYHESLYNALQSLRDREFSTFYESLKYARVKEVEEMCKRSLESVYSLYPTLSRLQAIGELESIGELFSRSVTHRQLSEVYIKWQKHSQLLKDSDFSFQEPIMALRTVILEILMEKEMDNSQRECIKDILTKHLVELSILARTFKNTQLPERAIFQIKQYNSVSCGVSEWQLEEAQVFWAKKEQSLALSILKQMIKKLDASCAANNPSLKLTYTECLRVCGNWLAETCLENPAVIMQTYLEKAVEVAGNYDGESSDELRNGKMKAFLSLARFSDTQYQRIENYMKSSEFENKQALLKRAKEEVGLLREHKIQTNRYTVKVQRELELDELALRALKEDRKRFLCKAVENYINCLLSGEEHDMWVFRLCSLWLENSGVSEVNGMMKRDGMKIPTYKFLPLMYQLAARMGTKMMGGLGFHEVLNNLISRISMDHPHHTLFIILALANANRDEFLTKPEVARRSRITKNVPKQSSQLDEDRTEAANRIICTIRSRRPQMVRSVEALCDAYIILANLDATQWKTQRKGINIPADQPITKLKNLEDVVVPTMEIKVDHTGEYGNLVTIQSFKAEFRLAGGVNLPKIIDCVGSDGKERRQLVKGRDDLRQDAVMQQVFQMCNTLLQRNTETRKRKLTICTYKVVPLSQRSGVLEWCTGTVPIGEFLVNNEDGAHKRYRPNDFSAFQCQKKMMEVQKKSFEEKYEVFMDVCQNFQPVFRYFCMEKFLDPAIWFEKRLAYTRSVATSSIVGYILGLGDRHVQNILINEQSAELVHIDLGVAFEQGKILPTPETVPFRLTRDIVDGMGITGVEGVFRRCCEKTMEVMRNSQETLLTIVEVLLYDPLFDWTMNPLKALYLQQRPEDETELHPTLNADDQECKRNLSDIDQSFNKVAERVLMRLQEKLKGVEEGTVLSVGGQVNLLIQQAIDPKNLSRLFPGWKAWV

[23] = species: Mus musculus; assay: Inhibition of full length recombinant mouse PI3K p85alpha/p110alpha E545K mutant at 1 uM relative to control; in short: as §2
[24] = target: mTOR/FKBP12A/FKBP12B (Homo sapiens, UniProt P42345+P62942+P68106); assay: Inhibition of full length recombinant human mTOR/FKBP12; assay type: protein-complex assay
Sequence of mTOR/FKBP12A/FKBP12B (P62942 2-108 limits assumed, other chains not shown): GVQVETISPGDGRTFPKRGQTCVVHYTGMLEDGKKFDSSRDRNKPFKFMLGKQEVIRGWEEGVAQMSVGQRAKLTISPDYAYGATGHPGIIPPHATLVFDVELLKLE
Sequence of mTOR/FKBP12A/FKBP12B (P68106 whole entry, other chains not shown): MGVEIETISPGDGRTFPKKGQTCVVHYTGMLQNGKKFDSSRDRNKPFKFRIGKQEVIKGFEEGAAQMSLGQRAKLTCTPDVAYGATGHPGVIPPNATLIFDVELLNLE

[25] = test system: T47D; assay: Antitumor activity against human T47D cells xenografted in BALB/c nude mouse assessed as decrease in tumor growth at 30 mg/kg, po administered via gavage after 3 weeks relative to control; assay type: functional; conditions: 504 h, read-out: TGI

N#CCN1CCC(n2c(=O)cnc3cnc4ccc(-c5ccc(N)nc5)cc4c32)CC1
Activity [1]: Active | AUC(0-inf) [2]: 2850 ng·h/mL | inhibition [3]: Active | inhibition [4]: 5% | inhibition [5]: 5% | bioavailability [6]: 43.5% | fraction unbound at 4 h, 4 µM [7]: 0.399 | inhibition [8]: Active | IC50 [9]: 205 nM | IC50 [10]: 7 nM | inhibition [11]: 2% | inhibition [12]: Active | Activity [13]: Active | Activity [14]: Active | Activity [15]: Active | Activity [16]: Active | Activity [17]: Active | TGI [18]: Dose-dependent effect | inhibition [19]: Active | Activity [20]: Dose-dependent effect | Cmax [21]: 4470 ng/mL | IC50 [22]: 62 nM | inhibition [23]: 9% | IC50 [24]: 8 nM | inhibition in vivo at 30 mg/kg [25]: 75.6%
